# Source: PubChem BioAssay (several laboratories)
# TRPC6 act = mouse TRPC6 channel activation | Q61143 | HEK293-TRPC6 membrane potential dye fluorescence; stronger effect = higher value | B-score at 10 µM | actives 0.13% (n = 310,000);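 active means B-score of the integrated fluorescence ratio above library mean plus 3 SD, and starting fluorescence ratio within library mean plus 5 SD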;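 further: higher score means more depolarization so channel activation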
# Target sequence (Q61143 whole entry, looked up): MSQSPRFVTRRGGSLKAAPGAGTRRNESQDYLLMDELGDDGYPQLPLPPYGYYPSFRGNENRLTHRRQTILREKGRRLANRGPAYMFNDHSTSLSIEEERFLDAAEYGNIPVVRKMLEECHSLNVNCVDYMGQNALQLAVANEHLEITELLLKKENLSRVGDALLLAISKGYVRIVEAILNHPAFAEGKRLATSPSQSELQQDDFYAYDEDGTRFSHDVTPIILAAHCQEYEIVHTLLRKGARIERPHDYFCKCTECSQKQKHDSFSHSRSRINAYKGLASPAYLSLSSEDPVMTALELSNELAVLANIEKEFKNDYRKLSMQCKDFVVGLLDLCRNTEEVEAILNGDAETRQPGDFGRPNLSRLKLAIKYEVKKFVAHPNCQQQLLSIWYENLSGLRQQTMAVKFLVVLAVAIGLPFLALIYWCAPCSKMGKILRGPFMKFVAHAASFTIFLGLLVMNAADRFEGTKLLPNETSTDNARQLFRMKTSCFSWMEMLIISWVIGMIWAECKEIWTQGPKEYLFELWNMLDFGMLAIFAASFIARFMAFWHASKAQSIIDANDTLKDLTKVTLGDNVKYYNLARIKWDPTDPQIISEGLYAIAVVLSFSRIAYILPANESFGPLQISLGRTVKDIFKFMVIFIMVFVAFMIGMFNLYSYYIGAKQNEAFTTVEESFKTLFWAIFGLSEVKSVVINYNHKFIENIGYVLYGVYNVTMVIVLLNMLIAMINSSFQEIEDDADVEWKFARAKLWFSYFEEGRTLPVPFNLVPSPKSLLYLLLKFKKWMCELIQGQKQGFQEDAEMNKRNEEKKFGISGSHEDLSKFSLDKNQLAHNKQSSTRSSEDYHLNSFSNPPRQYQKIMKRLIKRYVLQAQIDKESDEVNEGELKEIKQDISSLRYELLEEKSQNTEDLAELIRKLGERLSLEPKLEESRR
# TRPC6 inh = mouse TRPC6 channel inhibition; Q61143; HEK293-TRPC6, membrane potential dye, ACh-evoked depolarization; stronger effect = lower value; B-score at 10 µM; actives 1.1% (n = 310,000);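 active means B-score under library mean minus 3 SD, initial fluorescence not abnormally high, positive integrated signal ratio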;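 further: B-score derived from integrated fluorescence ratio over the kinetic read; more negative B-score means stronger inhibition of depolarization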
# TRPC4 inh = inhibitors of mouse TRPC4 channel. B-score at 10 µM. actives 0.39% (n = 300,000). Q9QUQ5. HEK293 TRPC4beta/mu-opioid, DAMGO-evoked Fluo4 calcium flux; stronger effect = lower value;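 active means B-score over 3 SD under the library average, no early fluorescence shift, positive overall ratio signal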
#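 Test system – stable TRPC4beta/mu-opioid receptor HEK293 cells · Probe or stimulus – DAMGO, a submaximal dose followed by a maximal one · Dosing – one concentration per compound · Signal – Fluo4 calcium fluorescence by kinetic imaging, 5 s 1 Hz baseline · Evaluation – per-well B score of integrated baseline-normalized Fluo4 ratio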
# Pemphigus Ab inh = inhibitors of pemphigus antibody binding to human desmoglein-3; P32926; DSG3-coupled beads, scFv-anti-DSG3-GFP binding, flow cytometry; stronger effect = lower value; binding (percent of control), % at 10 µM; actives 0.48% (n = 310,000); AID 588358;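 active means binding more than 3 SD below its plate's average and above zero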;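 further: hits lower antibody fragment binding to DSG3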
# TRPC4 act = opens the mouse TRPC4 cation channel | B-score at 10 µM | Q9QUQ5 | AID 2237 | actives 0.49% (n = 310,000) | HEK293 TRPC4beta/mu-opioid, Fluo4 calcium fluorescence; stronger effect = higher value;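 active means B-score above 5 SD of library B-scores, and initial fluorescence ratio not above library mean plus 5 SD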;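 further: positive B-score marks a calcium rise read as TRPC4 activation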
#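 System: HEK293 cells stably co-expressing mouse TRPC4beta and mu-opioid receptor; Schedule: Fluo4 dye loading 45 min at room temperature, 110 s recording; Detection: Fluo4 fluorescence, kinetic; Evaluation: B-scored integrated calcium fluorescence ratio; Controls: buffer (low) and maximal DAMGO (high).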
# TRPC4 potent = TRPC4 (mouse) allosteric potentiation; HEK293 TRPC4beta/mu-opioid, DAMGO EC20, Fluo-4 Ca2+ flux; stronger effect = higher value; B-score at 10 µM; actives 0.42% (n = 310,000);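 active means B-score of calcium response area above 5 SD of library B-scores, with initial fluorescence ratio within 5 SD of library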
# TRPC4 sel inh 2 = second selectivity test of TRPC6 inhibitors: effect on mouse TRPC4; shares compounds with TRPC6 inh; HEK293 TRPC4/MOR, membrane potential dye fluorescence; channel activated by saturating DAMGO dose; inhibition, % at 10 µM; actives 42% (n = 920); AID 2776;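 active means compounds whose fluorescence signal differed from control wells by over 3 SD, either direction, in both duplicate plates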
# TRPC4 spec = tests whether TRPC6 inhibitors also affect mouse TRPC4; shares compounds with TRPC6 inh; HEK293 TRPC4/mu-opioid, membrane potential fluorescence; activity change, negative = inhibition, % at 10 µM; actives 61% (n = 920);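 active means rise or fall in signal beyond 3 SD of buffer-only wells in both replicate plates, either sign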;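 further: integrated kinetic ratio of fluorescence range over baseline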
# HEK293 MPD ctr 2-1 = second counter-screen for TRPC6 inhibitors: parental HEK293 cells; shares compounds with TRPC6 inh; parental HEK293 membrane potential dye fluorescence; maximal acetylcholine challenge after compound addition; signal change vs control, % at 10 µM; actives 31% (n = 920);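 active means membrane potential signal moving either way by over 3 SD of the maximum-effect control, in both duplicate plates, meaning non-specific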
# HEK293 MPD ctr-1 = parental HEK293 nonspecific activity of TRPC6 inhibitors; shares compounds with TRPC6 inh; parental HEK293 membrane potential dye fluorescence; membrane potential signal change, % at 10 µM; actives 60% (n = 920); AID 2780;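 active means membrane potential signal shifting up or down by more than 3 SD of buffer-only wells, on both duplicate plates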
# HEK293 MPD ctr-2 = parental HEK293 nonspecific activity of TRPC6 modulators; shares compounds with TRPC6 inh; membrane potential dye fluorescence; membrane potential signal change, % at 10 µM; actives 51% (n = 2,400); AID 488924;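 active means membrane potential signal moves up or down beyond 5 SD from buffer-only wells, on both duplicate plates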
# HEK293 MPD ctr 2-2 = second counter-screen for TRPC6 modulators: effect in parental HEK293 cells; shares compounds with TRPC6 inh; membrane potential dye fluorescence; after compound, maximal acetylcholine stimulation; inhibition, % at 10 µM; actives 14% (n = 2,400); AID 488926;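 active means membrane potential signal drops by more than 5 SD from the mean control signal, in both duplicate plates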
# TRPC4 ctr mod = tests whether TRPC6 modulators also affect mouse TRPC4. shares compounds with TRPC6 inh. HEK293 TRPC4/mu-opioid, membrane potential fluorescence. percent change from control (negative = decrease, positive = increase), % at 10 µM. actives 69% (n = 2,400);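 active means membrane potential signal moved up or down beyond 5 SD of buffer control wells, in both duplicate plates, actives on both sides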
# TRPC4 ctr inh 2 = mouse TRPC4 off-target activity of TRPC6 modulators, second screen; shares compounds with TRPC6 inh; HEK293 TRPC4/mu-opioid, membrane potential dye fluorescence; stimulated with maximal-effect DAMGO; inhibition, % at 10 µM; actives 55% (n = 2,400);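 active means drop in membrane potential signal beyond 5 SD of the control wells in both duplicate plates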;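 further: TRPC4 counter screen for TRPC6 hits run under conditions tuned for TRPC6 not TRPC4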
# TRPC6 inh conf = confirmation of mouse TRPC6 inhibitors; shares compounds with TRPC6 inh; HEK293-TRPC6, membrane potential dye, ACh-evoked depolarization; inhibition, % at 10 µM; actives 43% (n = 3,300); AID 488960;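 active means fluorescence ratio falls more than 5 SD below the full-stimulation control mean, in both duplicate runs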;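 further: integrated fluorescence ratio of peak minus minimum over baseline after agonist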
# TRPC6 act confirm = mouse TRPC6 activator confirmation. activation, % at 10 µM. HEK293-TRPC6 membrane potential dye fluorescence, FDSS. shares compounds with TRPC6 inh. actives 11% (n = 2,800);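 active means ratio signal rise beyond 5 SD above unstimulated control wells' mean, seen in both duplicate runs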
# Hits are given with their value; n = inactive; x = not tested or not shown; + = active, no number. An excerpt weighted towards active compounds, which were near 2.5% of everything screened.
SMILES,TRPC6 act,TRPC6 inh,TRPC4 inh,Pemphigus Ab inh,TRPC4 act,TRPC4 potent,HEK293 MPD ctr-2,HEK293 MPD ctr 2-2,TRPC4 ctr mod,TRPC4 ctr inh 2,TRPC6 inh conf,TRPC6 act confirm,others
CCOC(=O)c1c(-c2ccccc2)nnn1-c1nc(OCC)nc(N2CCCCC2)n1,16,n,n,n,n,n,354%,n,91%,n,n,176%,
O=C1c2ccccc2C(=O)c2c1ccc(C(=O)N1CCCCC1)c2NCCO,n,n,n,n,n,n,x,x,x,x,x,x,
Cc1nn(-c2ccccc2)c(C)c1/C=N/Nc1nc2ccccc2[nH]1,n,n,n,n,n,n,x,x,x,x,x,x,
CN(C)c1ccc(/C=C(/C(=O)c2ccc(Cl)cc2Cl)n2cncn2)cc1,49,-6.4,n,x,52,n,+,+,266%,n,n,487%,
OCCN1CCN(c2nc(NCc3ccco3)c3ccccc3n2)CC1,n,-6,n,n,n,n,-228%,n,-38%,57%,n,n,
CN(C)S(=O)(=O)c1ccc(NC(=O)c2cc(-c3cccs3)nc3ccccc23)cc1,n,n,n,n,n,n,x,x,x,x,x,x,
CCOC(=O)Cc1nc2ccccc2n(CC#N)c1=O,n,n,n,n,n,n,x,x,x,x,x,x,
Cc1ccc([N+](=O)[O-])cc1S(=O)(=O)NCCc1c(C)[nH]c2c(C)cccc12,n,n,n,n,n,n,x,x,x,x,x,x,
CCCn1c(N)c(N(CCOC)C(=O)c2ccc(S(=O)(=O)N3CCOCC3)cc2)c(=O)[nH]c1=O,x,x,x,n,x,x,x,x,x,x,x,x,
CCCn1c2c(c(=N)c3c1CCC3)CCC2,n,-8.06,n,x,n,n,x,x,x,x,n,n,TRPC4 sel inh 2=77.5%;TRPC4 spec=-28.2%;HEK293 MPD ctr 2-1=11.5%;HEK293 MPD ctr-1=-578.5%
NC(=NCCc1c[nH]c2ccccc12)NC(=O)c1ccc(F)cc1,n,-6.5,n,n,n,n,n,n,n,54%,44%,n,
Cc1c(C)n2c(SCC(=O)N3CC(C)OC(C)C3)nnc2[nH]c1=O (configuration not stated),n,n,n,n,n,n,x,x,x,x,x,x,
CN(C)c1cc(-c2cccc(C(F)(F)F)c2)oc(=O)c1Cl,n,n,n,x,n,n,x,x,x,x,x,x,
Cc1cccc2c(=O)cc(C)n(CC(=O)N3CCCCC3)c12,n,-6.2,n,n,n,n,-260%,n,-46%,28%,n,n,
Cc1c2c(n3c(nc4ccccc43)c1C#N)N(CCCN(C)C)CC2,n,-8.3,n,n,n,n,-314%,98%,-56%,62%,68%,n,
CCCN1CCCc2cc(CN(CCCN3CCOCC3)C(=O)Nc3ccc(OCC)cc3)ccc21,n,-5.3,n,n,n,n,n,n,n,38%,n,n,
Cn1nc(-c2ccc(NCCO)c([N+](=O)[O-])c2)c2ccccc2c1=O,n,n,n,n,n,n,x,x,x,x,x,x,
CC(=O)Nc1ccc(NC(=O)c2ccccc2S(=O)(=O)c2ccc([N+](=O)[O-])cc2)cc1,n,n,n,n,n,n,x,x,x,x,x,x,
CCCCN1CCc2c1nc1ccc(Br)cc1c2N,n,-6.3,n,n,n,n,-132%,98%,-37%,93%,88%,n,
COc1ccccc1C(=O)Nc1nc(C)cc(C)n1,n,n,n,n,n,n,x,x,x,x,x,x,
CNC(=O)N(O)C1N(/N=C/c2cc(Br)ccc2O)C(=S)SC1(C)C (configuration not stated),n,-6.7,n,n,n,n,x,x,x,x,n,n,TRPC4 sel inh 2=n;TRPC4 spec=-12%;HEK293 MPD ctr 2-1=n;HEK293 MPD ctr-1=-212%
CCN(Cc1ccncc1)C(=O)C(CO)c1ccccc1 (configuration not stated),n,-5.7,n,n,n,n,n,66%,n,n,82%,n,
Cc1c2c(n3c(nc4ccccc43)c1C#N)N(CCN(C)C)CC2,n,-11,n,n,n,n,-324%,95%,-60%,71%,70%,n,
O=C(O)c1cccc(NC(=O)c2cccc(S(=O)(=O)N3CCc4ccccc43)c2)c1,n,n,n,n,n,n,x,x,x,x,x,x,
O=C(Cc1ccccc1)NC1CCN(Cc2ccccc2)CC1,n,n,n,n,n,n,x,x,x,x,x,x,
SMILES,TRPC6 act,TRPC6 inh,TRPC4 inh,Pemphigus Ab inh,TRPC4 act,TRPC4 potent,HEK293 MPD ctr-2,HEK293 MPD ctr 2-2,TRPC4 ctr mod,TRPC4 ctr inh 2,TRPC6 inh conf,TRPC6 act confirm,others
Cc1cc(C(C)(C)C)oc1C(=O)OCC(=O)NC1CCCCC1,n,-5.35,n,n,n,n,n,n,25.5%,n,53.0%,x,
CC(NCCC(Cc1ccccc1)c1ccco1)c1ccccc1 (configuration not stated),12,-5.6,-6,n,n,n,167%,n,42%,40%,n,36%,
COC(CNc1nc(SC)nc2sc3c(c12)CCN(C)C3)OC,n,n,n,n,n,n,x,x,x,x,x,x,
CCN(CC)CCCCNc1ncc2cc(-c3cc(OC)cc(OC)c3)c(NC(=O)NC(C)(C)C)nc2n1,n,-5.5,n,n,n,n,n,n,n,43%,54%,n,
CN(C(=O)COC(=O)c1ccc(S(=O)(=O)N2CCOCC2)cc1)c1ccccc1,x,x,x,n,x,x,x,x,x,x,x,x,
CCCn1c(SCC(=O)NC2CCCC2)nnc1-c1cccnc1,n,n,n,x,n,n,x,x,x,x,x,x,
